# Screens (PubChem BioAssay)
# Compounds with a hit are over-represented: about 2.1% of the library has one in this group of screens.
# NS3 helicase inh: HCV NS3 helicase inhibition; NS3 helicase DNA unwinding, Cy5 molecular beacon fluorescence; inhibition, % at 10.9 µM; actives 0.56% (n = 290,000);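 active means inhibition above the mean of all tested compounds plus 3 SD, set per campaign, cut at about 35% in these data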;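 further: 0% = DMSO wells and 100% = thioflavine S control wells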
#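 Material: hepatitis C virus NS3 helicase domain fragment enzyme; measured by: Cy5 fluorescence, 0 and 60 min reads; control set: DMSO and thioflavine S; incubation: 60 min unwinding reaction at 25 °C after ATP addition; read-out basis: % inhibition from 60/0 min fluorescence ratio, DMSO 0%, thioflavine S 100%; repeats: singlicate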
# SUMO HTRF inh: blocks human SUMOylation mediated by UBC9; P63279; HTRF SUMOylation assay, SAE1/SAE2 + UBC9, in vitro; inhibition, % at 35 µM; actives 0.36% (n = 290,000); in the data active means inhibition above about 50%, passing the limit was not always enough
# Target sequence (P63279 whole entry, looked up): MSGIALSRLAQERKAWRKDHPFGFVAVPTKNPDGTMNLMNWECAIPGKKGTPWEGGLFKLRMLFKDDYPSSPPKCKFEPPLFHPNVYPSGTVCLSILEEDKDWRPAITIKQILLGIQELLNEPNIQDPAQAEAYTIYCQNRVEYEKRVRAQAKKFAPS
# IMP-1 inhibitor: blocks Pseudomonas aeruginosa IMP-1 metallo-beta-lactamase; purified IMP-1, nitrocefin hydrolysis, epi-absorbance fluorescence; actives 0.45% (n = 290,000); inhibition, % at 5.6 µM; AID 1556;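 active means inhibition above the mean plus 3 SD of all compounds in the same screening run, cut at about 4.5% in these data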;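 further: 0% = IMP-1 with DMSO and 100% = DMSO wells lacking enzyme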
#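 assay system = purified recombinant IMP-1 metallo-beta-lactamase enzyme | schedule = 15 min preincubation plus 25 min reaction at 25 °C | signal = Epi-absorbance fluorescence, 480 nm excitation, 530 nm emission | read-out basis = percent inhibition from optical density relative to buffer-blank wells | controls = IMP-1 with DMSO as 0%, enzyme-free DMSO as 100%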
# VIM-2 inh: blocks Pseudomonas aeruginosa VIM-2 metallo-beta-lactamase. purified VIM-2, nitrocefin hydrolysis, epi-absorbance fluorescence. AID 1527. actives 0.89% (n = 290,000). inhibition, % at 5.6 µM;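 active means inhibition above the mean of all tested compounds plus 3 SD, cutoff set per screening run, cut at about 7.5% in these data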;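 further: red hydrolysis product quenches plate fluorescence so inhibitors raise well fluorescence; 0% = enzyme with DMSO and 100% = DMSO without enzyme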
# FID counter: displaces DNA intercalator in HCV helicase counter-screen. DNA fluorescent intercalator displacement, fluorescence. inhibition, % at 7.9 µM. actives 0.17% (n = 290,000). AID 1845; in the data active means inhibition above about 37%;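 further: 0% = vehicle and 100% = reference compound; higher means more ethidium bromide displaced from hairpin DNA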
# Active calls of the source: *; . = no result shown; ! = not confirmed by another sample.
SMILES,NS3 helicase inh,SUMO HTRF inh,IMP-1 inhibitor,VIM-2 inh,FID counter
C#CCOCCOCCOCCNc1nc(N2CCN(C(=O)[C@H](Cc3cc4ccccc4[nH]3)n3cc([C@@H](N)C(C)CC)nn3)CC2)nc(N2CCN(C(=O)[C@H](Cc3cc4ccccc4[nH]3)n3cc([C@@H](N)Cc4ccc(O)cc4)nn3)CC2)n1 (stereo not given in full),-43,-31,-1,-3,41*
O=C(CNC(=O)c1ccccc1F)N/N=C/c1ccc2c(c1)OCO2,0,15,-2,-1,-8
COc1cccc(-c2coc3cc4oc(=O)c(CCC(=O)O)c(C)c4cc23)c1,32,13,-4,1,-22
COc1cccc(-c2nnc(-c3ccccc3NC(=O)c3ccc(C(C)(C)C)cc3)o2)c1,-3,8,-2,0,0
Nc1nc(SCC(=O)N2N=C(c3ccc(Cl)cc3)CC2c2ccco2)n[nH]1 (stereo not given),10,16,-1,11*,-26
S=C(Nc1ccc2nc(-c3ccccn3)c(-c3ccccn3)nc2c1)N1CCCCC1,-6,69*,-2,-2,-11
CCCc1cc(=O)oc2cc(C)cc(OCC(=O)Nc3cccnc3)c12,-2,30,-5,12*,-25
CN(C)c1ccc(/C=C/c2ccncc2)cc1,5,10,6.3*,7,3
Cc1cccc(NC(=O)Cc2ccc(-c3ccccc3)cc2)n1,-3,13,12*,0,-25
COc1ccccc1-c1c(C)oc2cc(OCC(=O)OCc3ccccc3)ccc2c1=O,-6,1,-2,-4,-36
Cc1nn2c(-c3ccc(F)cc3)ccnc2c1Br,9,21,-2,6,-12
CN(C)c1ccc(/C=C(/NC(=O)c2ccccc2Cl)C(=O)NCCN2CCOCC2)cc1,-12,.,2,1,6
COc1ccc(NC(=O)CN2C(=O)COc3ccc(C)cc32)cc1,-6,1,-1,-2,-7
CC1(C)Cc2c(c(-c3ccccc3)[nH]c(=O)c2C#N)CS1,-5,8,-2,-1,-2
O=C(O)c1ccc(S(=O)(=O)/N=C2\C=C(Nc3ccccc3F)C(=O)c3ccccc32)cc1,13,92*,-3,0,-3
Cc1ccc2occ(/C=N/NC(=O)c3ccncc3)c(=O)c2c1,-2,6,6.4*,-4,-3
O=C(N/N=C/c1ccc(F)cc1)c1cc(-c2ccco2)nc2ccccc12,39*,.,-2,1,-13
COc1ccc(C2Nc3ccccc3C(=O)N2Cc2ccco2)cc1CN1C(=O)c2ccccc2C1=O (stereo not given),-5,5,4.7*!,-1,-25
CCOC(=O)Cc1csc(NC(=O)c2csc(C)c2)n1,4,-6,-3,-4,-6
Cc1cccc(N2CCN(C(=O)c3ccc4c(c3)NC(=O)C(CSCc3cccc(F)c3)N4)CC2C)c1 (stereo not given),3,10,-1,-2,-32
COc1cc(/C=C2/SC(=NCc3ccccc3)N(Cc3ccccc3)C2=O)ccc1O,-2,-16,-2,-4,-3
C=CCNc1nc(S(=O)Cc2ccc(C)cc2)nc2c1CCCC2 (stereo not given),4,-1,-4,-6,-23
O=C(CN(C(=O)c1csnn1)c1cccc(C(F)(F)F)c1)NC1CCCC1,23,-2,1,-1,-12
COc1ccc(OCC(=O)NNC(=O)Cc2coc3cc(OC)ccc23)cc1,23,-3,5.6*,-2,-10
CC(C)N(C(=O)c1ccc(C(=O)Nc2ccc([N+](=O)[O-])cc2)cc1)C(C)C,-11,13,5.6*,2,-2
SMILES,NS3 helicase inh,SUMO HTRF inh,IMP-1 inhibitor,VIM-2 inh,FID counter
N=c1c(C(=O)NC2CCCC2)cc2c(=O)n3ccccc3nc2n1CCCN1CCOCC1,9,24,-4,2,19
COc1ccccc1NC(=O)Nc1ccnn1Cc1cccs1,3,78*,-4,-3,-3
CCc1cc(=O)oc2c3c(cc(OCC(=O)NCCCC(=O)O)c12)OC(C)(C)CC3,-6,45,-4,-1,-35
Cc1ccc(NC(=S)Nc2cccc3cnccc23)cc1,14,100*,0,4,4
O=[N+]([O-])c1ccc(O)c(C=Nc2cccc3ccccc23)c1,8,48,-3,1,1
O=C(O)c1cccc(NC(=S)N/N=C/c2ccccn2)c1,8,-36,-4,-1,-8
CCOc1ccc(CNC(=O)Cn2nc(C)c3c(C)n(-c4ccc(C)cc4)nc3c2=O)cc1,-42,12,11*,0,-52
Cc1ccc(NC(=O)C2=C(C(=O)O)CCCC2)cc1Br,-9,6,13*,3,5
O=C(CSc1ccccc1)N1CCCC(N2CCN(c3cccc(Cl)c3)CC2)C1 (stereo not given),-9,-12,-3,-1,-30
Cc1ccccc1-n1c(-c2ccncc2)n[nH]c1=S,.,14,.,.,.
CN1CCN(c2nnc(-c3ccc(Cl)cc3)c3ccccc23)CC1,-17,1,-2,10*,7
COc1ccc(NC(=O)NCC(C)CSc2ccc(C)cc2)c(OC)c1 (stereo not given),-5,-26,-2,-1,-23
CN(C)c1ccc(/C=C/C(=O)c2cccnc2)cc1,-1,4,7.8*,4,-19
COC(=O)c1ccc(C2/C(=C(\O)c3ccc(OC)c(C)c3)C(=O)C(=O)N2c2cc(C)on2)cc1 (stereo not given),22,3,-2,0,-42
Cc1ccc2ccc3ccc(C)nc3c2n1,3,-105,0,8.6*,-2
COc1cccc(-c2c(C(=O)N/N=C(\C)c3ccc(Cl)s3)nnn2-c2nonc2N)c1,24,-11,0,0,-16
CCc1ccc(OCC(=O)N/N=C2\CC(=O)c3ccccc32)cc1,11,87*,-7,-1,-13
Cc1cccc(NC(=O)CCSc2nnc(Cc3ccccc3)o2)c1,-8,5,0,-3,-23
[N-]=[N+]=NC[C@H](Cc1ccccc1)N1CC[C@@H](O)CCC1=O,1,6,-2,0,-2
CN(C)CCN(C(=O)c1ccc2c(c1)OCCO2)c1nc2ccc(Cl)cc2s1,3,-8,-2,-2,9
Clc1cccc(Cl)c1CSc1nnc([C@@H]2CCCN2)o1,4,19,5.0*,1,-4
CCc1ccc(OCC(=O)Nc2nnc(C3CCCC3)s2)cc1,1,-3,-2,-7,-33
CCOC(=O)C(Sc1ncnc2c1sc1nc(N3CCOCC3)c3c(c12)CCCC3)c1ccccc1 (stereo not given),10,-11,6.2*,-6,-8
O=C(CCC(=O)NCCCc1ccccc1)NCCCc1ccccc1,0,18,-4,-2,-29
Cc1ccc2[nH]c(CNC(=O)c3ccc(F)cc3)cc2c1,-13,-6,-2,1,0
COc1ccccc1N1CCN(C(=O)CSc2nc(-c3ccccc3)cc(=O)[nH]2)CC1,-7,11,-2,-1,-19
COc1ccc(CN(C)C(=O)c2cc(S(=O)(=O)Nc3ccccc3F)ccc2C)c(OC)c1,9,-26,4.8*,1,-44
CC(=O)c1c(C)n(-c2cccc(Cl)c2)c2ccc(O)cc12,2,-4,-1,0,-23
CC(C)S(=O)(=O)N1CCCC(C(=O)c2cccc(Cl)c2)C1 (stereo not given),21,4,40*,1,-9
